Test results as given in ChEMBL document CHEMBL1124231, “Structure-activity relationships among analogues of pemedolac, cis-1-ethyl-1,3,4,9-tetrahydro-4-(phenylmethyl)pyrano[3,4-b]indo le-1-a cetic acid, a potent analgesic agent” (J Med Chem, 1988).

Experiments:
Mus musculus [1] = experiment: Inhibition against writhing induced by Phenylbenzoquinone in male swiss albino mice at 25 mg/kg; assay type: functional
How it was run: (§1)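 Mice in groups of 10, fasted overnight, dosed by gastric gavage with compound or vehicle (0.5% Tween 80 in distilled water). PBQ given ip 1 h later (0.15 mL of 0.02% per 10 g body weight). Writhes counted per mouse over the following 15 min. […] Benzylamine salts dosed as free acid.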

Rattus norvegicus [2] = experiment: Inhibition against adjuvant-induced paw edema at a dose of 25 mg/kg in male Sprague-Dawley rats.; assay type: functional
How it was run: (§2)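 Male Sprague-Dawley rats (180–200 g), left hindpaw injected intradermally with 0.1 mL Freund's complete adjuvant. Compound or vehicle given by gastric gavage just before FCA (day 0) and at 24 and 48 h. Paw volume read by plethysmometer before FCA and on day 3. Edema is the day 0 to day 3 volume difference, averaged per group.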

[3] = Inhibitory activity against prostaglandin biosynthesis in stimulated chondrocyte cell culture; assay type: functional
[4] = Partition coefficient (logP); assay type: physicochemical; conditions: octanol/water
How it was run: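 Calculated by computer program, not measured experimentally.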

Mus musculus [5] = species on record: Mus musculus; experiment: Inhibition against writhing induced by Phenylbenzoquinone in male swiss albino mice; assay type: functional; how it was run: as §1
Mus musculus [6] = experiment: Inhibition against writhing induced by Phenylbenzoquinone in male swiss albino mice; at 25 mg/kg; assay type: functional; how it was run: as §1
Mus musculus [7] = experiment: Inhibition against writhing induced by Phenylbenzoquinone in male swiss albino mice at 10 mg/kg; assay type: functional; how it was run: as §1
Mus musculus [8] = experiment: Inhibition against writhing induced by Phenylbenzoquinone in male swiss albino mice at 200 mg/kg; assay type: functional; how it was run: as §1
Rattus norvegicus [9] = experiment: Inhibition against adjuvant-induced paw edema at a dose of 25 mg/kg in Male Sprague-Dawley rats; assay type: functional; how it was run: as §2

SMILES: CCc1cccc2c3c([nH]c12)C(CC)(CC(=O)O)CC[C@H]3Cc1ccccc1 (stereo not given in full)
- inhibition in vivo at 25 mg/kg (Mus musculus [1]): 15%
- inhibition in vivo at 25 mg/kg (Rattus norvegicus [2]): 6%

SMILES: C=CC[C@@H]1COC(CC)(CC(=O)O)c2[nH]c3ccccc3c21 (stereo not given in full)
- IC50 [3]: > 10000 nM
- inhibition in vivo at 25 mg/kg (Mus musculus [1]): 25%
- inhibition in vivo at 25 mg/kg (Rattus norvegicus [2]): 30%

SMILES: CCc1cccc2c3c([nH]c12)C(CC)(CC(=O)O)OC[C@@H]3Cc1ccccc1 (stereo not given in full)
- logP [4]: 5.6
- inhibition in vivo at 25 mg/kg (Rattus norvegicus [2]): 15%

SMILES: C=CCC[C@H]1CCC(CC)(CC(=O)O)c2[nH]c3c(CC)cccc3c21 (stereo not given in full)
- inhibition in vivo at 25 mg/kg (Mus musculus [1]): 2%
- inhibition in vivo at 25 mg/kg (Rattus norvegicus [2]): 43%

SMILES: C=CC[C@H]1CC[C@](CC)(CC(=O)O)c2[nH]c3c(CC)cccc3c21
- IC50 [3]: 4000 nM
- inhibition in vivo at 25 mg/kg (Mus musculus [1]): 5%
- inhibition in vivo at 25 mg/kg (Rattus norvegicus [2]): 0%

SMILES: CCC1(CC(=O)O)OC[C@H](Cc2ccccc2)c2c1[nH]c1ccccc21 (single isomer, unassigned) [DEXPEMEDOLAC]
- logP [4]: 4.4
- IC50 [3]: 23 nM
- ED50 (Mus musculus [5]): 2 mg/kg
- inhibition in vivo at 25 mg/kg (Rattus norvegicus [2]): 37%

SMILES: CCC1(CC(=O)O)OC[C@H](CCc2ccccc2)c2c1[nH]c1ccccc21 (stereo not given in full)
- inhibition in vivo at 25 mg/kg (Mus musculus [6]): 0%
- inhibition in vivo at 25 mg/kg (Rattus norvegicus [2]): 0%

SMILES: CCc1cccc2c3c([nH]c12)C(CC)(CC(=O)O)CC[C@@H]3CC1CC1 (stereo not given in full)
- inhibition in vivo at 25 mg/kg (Mus musculus [1]): 0%
- inhibition in vivo at 25 mg/kg (Rattus norvegicus [2]): 19%

SMILES: C=CC[C@H]1CCC(CC)(CC(=O)O)c2[nH]c3c(CCC)cccc3c21 (stereo not given in full)
- logP [4]: 6.9
- ED50 (Mus musculus [5]): 28.7 mg/kg
- inhibition in vivo at 25 mg/kg (Rattus norvegicus [2]): 39%

SMILES: C=CC[C@@H]1COC(CC)(CC(=O)O)c2[nH]c3c(CC)cccc3c21 (stereo not given in full)
- inhibition in vivo at 25 mg/kg (Mus musculus [1]): 33%
- inhibition in vivo at 25 mg/kg (Rattus norvegicus [2]): 55%

SMILES: CCC1(CC(=O)O)OC[C@@H](Cc2ccccc2)c2c1[nH]c1c(C)cccc21 (stereo not given in full)
- inhibition in vivo at 25 mg/kg (Mus musculus [1]): 11%
- inhibition in vivo at 25 mg/kg (Rattus norvegicus [2]): 40%

SMILES: C=C[C@@H]1CCC(CC)(CC(=O)O)c2[nH]c3c(CC)cccc3c21 (stereo not given in full)
- inhibition in vivo at 25 mg/kg (Mus musculus [1]): 0%
- inhibition in vivo at 25 mg/kg (Rattus norvegicus [2]): 62%

SMILES: C=CC[C@@H]1COC(CC)(CC(=O)O)c2[nH]c3c(C)cccc3c21 (stereo not given in full)
- IC50 [3]: > 10000 nM
- inhibition in vivo at 25 mg/kg (Mus musculus [1]): 15%
- inhibition in vivo at 25 mg/kg (Rattus norvegicus [2]): 31%

SMILES: CCc1cccc2c3c([nH]c12)C(CC)(CC(=O)O)CC[C@@H]3Cc1ccccc1 (stereo not given in full)
- logP [4]: 7.4
- ED50 (Mus musculus [5]): 22.3 mg/kg
- inhibition in vivo at 25 mg/kg (Rattus norvegicus [2]): 38%

SMILES: CCC1(CC(=O)O)OC[C@H](Cc2ccccc2)c2c1[nH]c1c(C)cccc21 (stereo not given in full)
- logP [4]: 5
- ED50 (Mus musculus [5]): 4.7 mg/kg
- inhibition in vivo at 25 mg/kg (Rattus norvegicus [2]): 47%

SMILES: CCC1(CC(=O)O)CC[C@@H](Cc2ccccc2)c2c1[nH]c1ccccc21 (stereo not given in full)
- inhibition in vivo at 25 mg/kg (Mus musculus [1]): 4%
- inhibition in vivo at 25 mg/kg (Rattus norvegicus [2]): 42%

SMILES: CCC1(CC(=O)O)CC[C@H](Cc2ccccc2)c2c1[nH]c1ccccc21 (stereo not given in full)
- logP [4]: 6.2
- IC50 [3]: 11 nM
- ED50 (Mus musculus [5]): 1.2 mg/kg
- inhibition in vivo at 25 mg/kg (Rattus norvegicus [2]): 49%

SMILES: C=CC[C@H]1CCC(CC)(CC(=O)O)c2[nH]c3ccccc3c21 (stereo not given in full)
- logP [4]: 5.2
- IC50 [3]: 50 nM
- ED50 (Mus musculus [5]): 19.6 mg/kg

SMILES: C=CCC[C@@H]1CCC(CC)(CC(=O)O)c2[nH]c3c(CC)cccc3c21 (stereo not given in full)
- inhibition in vivo at 25 mg/kg (Mus musculus [1]): 0%
- inhibition in vivo at 25 mg/kg (Rattus norvegicus [2]): 16%

SMILES: CCC1(CC(=O)O)CC[C@@H](Cc2ccccc2)c2c1[nH]c1c(C)cccc21 (stereo not given in full)
- inhibition in vivo at 10 mg/kg (Mus musculus [7]): 5%
- inhibition in vivo at 25 mg/kg (Rattus norvegicus [2]): 24%

SMILES: CCC[C@H]1CCC(CC)(CC(=O)O)c2[nH]c3c(CC)cccc3c21 (stereo not given in full)
- inhibition in vivo at 25 mg/kg (Mus musculus [1]): 15%

SMILES: C=CC[C@@H]1COC(CC)(CC(=O)O)c2[nH]c3c(CCC)cccc3c21 (stereo not given in full)
- inhibition in vivo at 25 mg/kg (Mus musculus [1]): 2%
- inhibition in vivo at 25 mg/kg (Rattus norvegicus [2]): 36%

SMILES: C=CC[C@H]1COC(CC)(CC(=O)O)c2[nH]c3c(CC)cccc3c21 (stereo not given in full)
- logP [4]: 4.5
- IC50 [3]: 300 nM
- ED50 (Mus musculus [5]): 6.2 mg/kg

SMILES: C=C[C@H]1CCC(CC)(CC(=O)O)c2[nH]c3c(CC)cccc3c21 (stereo not given in full)
- inhibition in vivo at 25 mg/kg (Mus musculus [1]): 21%
- inhibition in vivo at 25 mg/kg (Rattus norvegicus [2]): 30%

SMILES: C=CC[C@@H]1CCC(CC)(CC(=O)O)c2[nH]c3c(CC)cccc3c21 (stereo not given in full)
- inhibition in vivo at 200 mg/kg (Mus musculus [8]): 23%
- inhibition in vivo at 25 mg/kg (Rattus norvegicus [2]): 35%

SMILES: CCC1(CC(=O)O)OC[C@@H](CCc2ccccc2)c2c1[nH]c1ccccc21 (stereo not given in full)
- inhibition in vivo at 25 mg/kg (Mus musculus [6]): 0%
- inhibition in vivo at 25 mg/kg (Rattus norvegicus [2]): 20%

SMILES: C=CC[C@H]1CCC(CC)(CC(=O)O)c2[nH]c3c(C)cccc3c21 (stereo not given in full)
- logP [4]: 5.8
- IC50 [3]: 50 nM
- ED50 (Mus musculus [5]): 8.3 mg/kg

SMILES: C=CC[C@H]1CC[C@@](CC)(CC(=O)O)c2[nH]c3c(CC)cccc3c21
- IC50 [3]: 15 nM
- inhibition in vivo at 25 mg/kg (Mus musculus [1]): 94%
- inhibition in vivo at 25 mg/kg (Rattus norvegicus [2]): 54%

SMILES: CCc1cccc2c3c([nH]c12)C(CC)(CC(=O)O)CCC3 (stereo not given)
- logP [4]: 5.3
- IC50 [3]: 20 nM

SMILES: CCc1cccc2c3c([nH]c12)C(CC)(CC(=O)O)CC[C@@H]3c1ccccc1 (stereo not given in full)
- inhibition in vivo at 25 mg/kg (Mus musculus [1]): 17%
- inhibition in vivo at 25 mg/kg (Rattus norvegicus [2]): 12%

SMILES: COc1ccc2c(c1)c(CC(=O)O)c(C)n2C(=O)c1ccc(Cl)cc1 [INDOMETHACIN]
- IC50 [3]: 11 nM
- ED50 (Mus musculus [5]): 1.5 mg/kg

SMILES: C=CC[C@H]1COC(CC)(CC(=O)O)c2[nH]c3c(CCC)cccc3c21 (stereo not given in full)
- ED50 (Mus musculus [5]): 9.5 mg/kg
- inhibition in vivo at 25 mg/kg (Rattus norvegicus [2]): 32%

SMILES: C=CC[C@H]1COC(CC)(CC(=O)O)c2[nH]c3ccccc3c21 (stereo not given in full)
- logP [4]: 3.3
- IC50 [3]: 120 nM
- inhibition in vivo at 25 mg/kg (Mus musculus [1]): 21%
- inhibition in vivo at 25 mg/kg (Rattus norvegicus [9]): 46%

SMILES: CCc1cccc2c3c([nH]c12)C(CC)(CC(=O)O)CC[C@H]3c1ccccc1 (stereo not given in full)
- inhibition in vivo at 25 mg/kg (Mus musculus [1]): 28%
- inhibition in vivo at 25 mg/kg (Rattus norvegicus [2]): 37%

SMILES: CCc1cccc2c3c([nH]c12)C(CC)(CC(=O)O)OCC3 (stereo not given) [ETODOLAC]
- IC50 [3]: 23 nM

SMILES: CCC1(CC(=O)O)CC[C@H](Cc2ccccc2)c2c1[nH]c1c(C)cccc21 (stereo not given in full)
- logP [4]: 6.9
- ED50 (Mus musculus [5]): 3.4 mg/kg
- inhibition in vivo at 25 mg/kg (Rattus norvegicus [2]): 43%

SMILES: C=CC[C@H]1CCC(CC)(CC(=O)O)c2[nH]c3c(CC)cccc3c21 (stereo not given in full)
- logP [4]: 6.3
- IC50 [3]: 15 nM
- ED50 (Mus musculus [5]): 10.6 mg/kg
- inhibition in vivo at 25 mg/kg (Rattus norvegicus [2]): 44%

SMILES: C=CC[C@H]1COC(CC)(CC(=O)O)c2[nH]c3c(C)cccc3c21 (stereo not given in full)
- logP [4]: 4
- IC50 [3]: 200 nM
- inhibition in vivo at 25 mg/kg (Mus musculus [1]): 10%
- inhibition in vivo at 25 mg/kg (Rattus norvegicus [2]): 54%
